Results as given in ChEMBL document CHEMBL4811235, “Design, synthesis, biological evaluation and structure-activity relationship study of quinazolin-4(3H)-one derivatives as novel USP7 inhibitors” (Eur J Med Chem, 2021).
Each block holds one compound with its values, some of them ahead of it. Active and inactive are the calls of the source. The calls are words filed in the database; no cut-off is given here.

Key:
[1] = biological target: T1, Ubiquitin carboxyl-terminal hydrolase 7 (Homo sapiens, UniProt Q93009); experiment: Inhibition of recombinant USP7 catalytic domain (unknown origin) using UbA10 as substrate incubated with substrate for 75 mins followed by compound addition and measured after 1 hr by TR-FRET assay relative to control; design: concentration or dose not given beside the values
Procedure, shortened: (§1)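 TR-FRET deubiquitinase assay. The recombinant USP7 catalytic domain was mixed with compound (from 2.5 mM DMSO stocks) in 50 mM HEPES pH 7.5 with 0.01% Triton X-100 for 10 min at 25 °C. The substrate was GST- and biotin-tagged Ub-A10, incubated for 75 min at 37 °C. Streptavidin-d2/anti-GST-Eu detection reagents were then added for 1 h at 25 °C and the signal read at […]/em 665 nm. IC50 came from regression.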
Target sequence in this assay (Q93009 whole entry, looked up, the tested form may be a part): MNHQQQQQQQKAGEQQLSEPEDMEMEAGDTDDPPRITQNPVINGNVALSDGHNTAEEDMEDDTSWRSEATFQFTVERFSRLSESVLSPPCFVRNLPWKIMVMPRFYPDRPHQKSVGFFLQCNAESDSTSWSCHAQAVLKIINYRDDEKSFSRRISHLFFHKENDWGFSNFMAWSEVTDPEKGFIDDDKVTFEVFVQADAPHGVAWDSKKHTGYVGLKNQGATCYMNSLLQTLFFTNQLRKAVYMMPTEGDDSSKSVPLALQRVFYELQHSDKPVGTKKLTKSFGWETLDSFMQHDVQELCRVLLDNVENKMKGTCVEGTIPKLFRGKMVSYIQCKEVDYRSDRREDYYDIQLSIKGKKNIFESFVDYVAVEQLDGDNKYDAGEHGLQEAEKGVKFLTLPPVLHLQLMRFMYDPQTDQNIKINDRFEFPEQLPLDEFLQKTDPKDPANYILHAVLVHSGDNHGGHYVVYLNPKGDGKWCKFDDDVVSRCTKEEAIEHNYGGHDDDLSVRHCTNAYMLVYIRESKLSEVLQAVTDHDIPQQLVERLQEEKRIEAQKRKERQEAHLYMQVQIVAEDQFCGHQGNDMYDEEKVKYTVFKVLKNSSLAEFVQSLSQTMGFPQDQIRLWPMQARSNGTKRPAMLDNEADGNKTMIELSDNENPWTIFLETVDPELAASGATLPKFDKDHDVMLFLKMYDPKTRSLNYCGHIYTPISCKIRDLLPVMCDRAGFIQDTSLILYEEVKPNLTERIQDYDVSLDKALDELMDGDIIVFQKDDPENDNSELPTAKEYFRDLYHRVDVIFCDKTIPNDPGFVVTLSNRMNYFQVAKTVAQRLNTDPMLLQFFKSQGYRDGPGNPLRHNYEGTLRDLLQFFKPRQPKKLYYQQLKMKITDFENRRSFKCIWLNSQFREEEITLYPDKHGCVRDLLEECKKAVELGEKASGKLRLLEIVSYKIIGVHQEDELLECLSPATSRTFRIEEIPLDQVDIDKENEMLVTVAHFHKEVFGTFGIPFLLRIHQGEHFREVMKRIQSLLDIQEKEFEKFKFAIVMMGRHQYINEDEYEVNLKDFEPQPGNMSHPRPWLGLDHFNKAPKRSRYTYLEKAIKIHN

[2] = biological target: T1, Ubiquitin carboxyl-terminal hydrolase 7; experiment: Inhibition of recombinant USP7 catalytic domain (unknown origin) using UbA10 as substrate incubated with substrate for 75 mins followed by compound addition and measured after 1 hr by TR-FRET assay; procedure, shortened: as §1
Target sequence in this assay (Q93009 whole entry, the tested form may be a part): as the sequence (Q93009 whole entry, looked up, the tested form may be a part) above

[3] = biological target: T1, Ubiquitin carboxyl-terminal hydrolase 7; experiment: Inhibition of USP7 in human BGC-823 cells assessed as upregulation of p21 protein expression by Western blot analysis; assay type: cell-based
Target sequence in this assay (Q93009 whole entry, looked up, the tested form may be a part): as above

[4] = biological target: T1, Ubiquitin carboxyl-terminal hydrolase 7; experiment: Inhibition of N-terminal His-FLAG-tagged human USP7 (2 to 1102 residues) expressed in baculovirus infected Sf9 cells using Ub-AMC as substrate preincubated with enzyme for 40 mins followed by substrate addition for 30 mins by fluorescence plate reader analysis
Procedure, shortened: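 USP7 activity with a commercial Ub-AMC inhibitor screening kit. Compound working solutions were made in 1X buffer containing 6.5 mM DTT. USP7 was added and preincubated for 40 min at 25 °C. Ub-AMC, diluted 800-fold, was added for 30 min at 25 °C. Fluorescence was read at ex 360/em 460 nm, and IC50 came from regression.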
Target sequence in this assay (Q93009 whole entry, the tested form may be a part): as the sequence (Q93009 whole entry, looked up, the tested form may be a part) above

MGC-803 [5] = experiment: Cytotoxicity against human MGC-803 cells incubated for 4 hrs by MTT assay; assay type: functional, cell-based; settings: for IC50: MGC-803, 4 h
Procedure, shortened: (§2)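 MTT assay. Compounds were dissolved in DMSO and tested at […] in triplicate. Cells were incubated with MTT at 37 °C for 4 h, the medium was replaced with DMSO, and absorbance was read at 490 nm. IC50 values came from regression.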

BGC-823 [6] = experiment: Cytotoxicity against human BGC-823 cells incubated for 4 hrs by MTT assay; assay type: functional, cell-based; procedure, shortened: as §2
MGC-803 [7] = experiment: Cytotoxicity against human MGC-803 cells at 50 uM incubated for 4 hrs by MTT assay relative to control; assay type: functional
BGC-823 [8] = experiment: Cytotoxicity against human BGC-823 cells at 50 uM incubated for 4 hrs by MTT assay relative to control; assay type: functional
MGC-803 [9] = experiment: Inhibition of colony formation in human MGC-803 cells after 7 days by crystal violet staining based assay; assay type: functional, cell-based; settings: time 7.0 day
Procedure, shortened: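 Clonogenic assay: MGC-803 cells in log phase were seeded at 200 cells per well, allowed to attach for 12 h at 37 °C in 5% CO2, then exposed to the indicated concentrations or to DMSO for 7 days. Colonies were fixed with 4% paraformaldehyde and stained with 0.1% crystal violet for 15 min.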

MGC-803 [10] = experiment: Induction of cell cycle arrest in human MGC-803 cells assessed as accumulation of cells at G0/G1 phase incubated for 72 hrs by propidium iodide staining based flow cytometry; assay type: functional
Procedure, shortened: (§3)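 Cell cycle: MGC-803 cells were treated with various compound concentrations for 72 h, harvested, washed in PBS at 4 °C, and stained with a commercial PI cell-cycle kit following its instructions. DNA content was analysed by flow cytometry.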

MGC-803 [11] = experiment: Induction of cell cycle arrest in human MGC-803 cells assessed as accumulation of cells at S phase incubated for 72 hrs by propidium iodide staining based flow cytometry; assay type: functional; procedure, shortened: as §3
[12] = biological target: T1, Ubiquitin carboxyl-terminal hydrolase 7; experiment: Inhibition of USP7 in human MGC-803 cells assessed as decrease in MDM2 protein level by Western blot analysis; assay type: cell-based; settings: time 0.5-7 hrs, TDE = time-dependent effect
Target sequence in this assay (Q93009 whole entry, looked up, the tested form may be a part): as above

[13] = biological target: T1, Ubiquitin carboxyl-terminal hydrolase 7; experiment: Inhibition of USP7 in human MGC-803 cells assessed as increase in p53 expression level at 2.5 to 10 uM by Western blot analysis; assay type: cell-based; settings: dose 2.5-10 µM
Target sequence in this assay (Q93009 whole entry, looked up, the tested form may be a part): as above

[14] = biological target: T1, Ubiquitin carboxyl-terminal hydrolase 7; experiment: Inhibition of USP7 in human MGC-803 cells assessed as increase in p21 expression level at 2.5 to 10 uM by Western blot analysis; assay type: cell-based; settings: dose 2.5-10 µM
Target sequence in this assay (Q93009 whole entry, looked up, the tested form may be a part): as above

[15] = biological target: T1, Ubiquitin carboxyl-terminal hydrolase 7; experiment: Binding affinity to recombinant USP7 (208 to 560 residues) (unknown origin) assessed as dissociation constant by biolayer interferometry
Target sequence in this assay (Q93009 whole entry, the tested form may be a part): as the sequence (Q93009 whole entry, looked up, the tested form may be a part) above

inhibition [1]: 32.6%
Compound: O=C(/C=C/c1ccccc1)N1CCC(O)(Cn2cnc3cc(Cl)ccc3c2=O)CC1

IC50 [2]: 5.98 µM
inhibition [3]: Dose-Dependent Effect
Compound: CN(C)CCNc1ccc2c(=O)n(CC3(O)CCN(C(=O)CCc4ccccc4)CC3)cnc2c1

IC50 [2]: > 50 µM
inhibition [1]: < 50%
Compound: O=C(c1ccc[nH]1)N1CCC(O)(Cn2cnc3cc(Cl)ccc3c2=O)CC1

inhibition [1]: 4.29%
Compound: O=C(c1ccccc1[N+](=O)[O-])N1CCC(O)(Cn2cnc3cc(Cl)ccc3c2=O)CC1

IC50 [2]: 1.54 µM
inhibition [3]: Dose-Dependent Effect
IC50 [4]: 0.595 µM
Compound: CC(CC(=O)N1CCC(O)(Cn2cnc3cc(NCCN(C)C)ccc3c2=O)CC1)c1ccccc1 (stereo not given)

inhibition [3]: Dose-Dependent Effect
Compound: CC(CC(=O)N1CCC(O)(Cn2cnc3cc(NCCN4CCCC4)ccc3c2=O)CC1)c1ccccc1 (stereo not given)

IC50 [2]: 27.4 µM
Compound: O=C(CCc1ccccc1)N1CCC(O)(Cn2cnc3cc(Br)ccc3c2=O)CC1

IC50 [2]: > 50 µM
Compound: O=C(Cc1ccc(C(F)(F)F)cc1)N1CCC(O)(Cn2cnc3cc(Cl)ccc3c2=O)CC1

IC50 [2]: 9.8 µM
Compound: O=C(CCc1ccccc1)N1CCC(O)(Cn2cnc3cc(NCc4ccco4)ccc3c2=O)CC1

IC50 [2]: > 50 µM
inhibition [1]: < 50%
Compound: O=C(c1ccccn1)N1CCC(O)(Cn2cnc3cc(Cl)ccc3c2=O)CC1

IC50 [2]: 16.4 µM
Compound: O=C(CCc1ccccc1)N1CCC(O)(Cn2cnc3cc(NCCO)ccc3c2=O)CC1

inhibition [1]: 46.5%
Compound: Nc1cc(Cl)ccc1C(=O)N1CCC(O)(Cn2cnc3cc(Cl)ccc3c2=O)CC1
Activity (MGC-803 [5]): Active

inhibition [1]: 49.1%
Compound: O=C(CCc1ccccc1)N1CCC(O)(Cn2cnc3cc(NCc4ccccc4Cl)ccc3c2=O)CC1
IC50 (MGC-803 [5]): 29.7 µM
IC50 (BGC-823 [6]; BGC-823, 4 h): 43.1 µM
inhibition at 50 µM (MGC-803 [7]): 86.7%
inhibition at 50 µM (BGC-823 [8]): 58.2%

inhibition [1]: 42.2%
Compound: O=C(c1cccc(Br)c1)N1CCC(O)(Cn2cnc3cc(Cl)ccc3c2=O)CC1

inhibition [1]: 18.6%
Compound: O=C(c1ccccc1)N1CCC(O)(Cn2cnc3cc(Cl)ccc3c2=O)CC1

inhibition [1]: 58.3%
Compound: O=C(c1ccc([N+](=O)[O-])cc1)N1CCC(O)(Cn2cnc3cc(Cl)ccc3c2=O)CC1

IC50 [2]: 46.3 µM
Compound: Nc1cc(Br)ccc1C(=O)N1CCC(O)(Cn2cnc3cc(Cl)ccc3c2=O)CC1
IC50 (MGC-803 [5]): 30 µM
Activity (BGC-823 [6]): Active
inhibition at 50 µM (BGC-823 [8]): 52%

IC50 [2]: 4.86 µM
inhibition [12]: Tde
inhibition [13]: Active
inhibition [14]: Active
Kd [15]: 77 µM
IC50 [4]: 5.05 µM
Compound: O=C(CCc1ccccc1)N1CCC(O)(Cn2cnc3cc(NCCN4CCCC4)ccc3c2=O)CC1
inhibition (MGC-803 [9]): Active
Activity (MGC-803 [10]): Active
Activity (MGC-803 [11]): Active
inhibition at 50 µM (MGC-803 [7]): 31%
inhibition at 50 µM (BGC-823 [8]): 28.4%

inhibition [1]: 0.8%
Compound: Cc1ccc(S(=O)(=O)N2CCC(O)(Cn3cnc4cc(Cl)ccc4c3=O)CC2)cc1

Compound: O=C(c1cccc(Cl)c1Cl)N1CCC(O)(Cn2cnc3cc(Cl)ccc3c2=O)CC1
Activity (MGC-803 [5]): Active

IC50 [2]: 6.79 µM
Compound: CC(CC(=O)N1CCC(O)(Cn2cnc3cc(Cl)ccc3c2=O)CC1)c1ccccc1 (stereo not given)

IC50 [2]: > 50 µM
inhibition [1]: < 50%
Compound: O=C(c1cccnc1)N1CCC(O)(Cn2cnc3cc(Cl)ccc3c2=O)CC1

inhibition [1]: 45.9%
Compound: COc1ccccc1CNc1ccc2c(=O)n(CC3(O)CCN(C(=O)CCc4ccccc4)CC3)cnc2c1

inhibition [1]: 22.7%
Compound: O=C(COc1ccccc1)N1CCC(O)(Cn2cnc3cc(Cl)ccc3c2=O)CC1

Compound: O=C(c1ccc(O)cc1)N1CCC(O)(Cn2cnc3cc(Cl)ccc3c2=O)CC1
Activity (MGC-803 [5]): Active
Activity (BGC-823 [6]): Active

IC50 [2]: 15.3 µM
Compound: O=C(CCc1ccccc1)N1CCC(O)(Cn2cnc3cc(NCCc4ccccc4)ccc3c2=O)CC1
IC50 (MGC-803 [5]): 32.1 µM
Activity (BGC-823 [6]): Active
inhibition at 50 µM (BGC-823 [8]): 54%

IC50 [2]: 37 µM
Compound: O=C(CCc1ccccc1)N1CCC(O)(Cn2cnc3cc(NCCN4CCCCC4)ccc3c2=O)CC1

IC50 [2]: > 50 µM
Compound: O=C(Cc1cccc2ccccc12)N1CCC(O)(Cn2cnc3cc(Cl)ccc3c2=O)CC1

IC50 [2]: 23.1 µM
Compound: O=C(CCc1ccccc1)N1CCC(O)(Cn2cnc3cc(Cl)ccc3c2=O)CC1
Activity (MGC-803 [5]): inactive
Activity (BGC-823 [6]): inactive
inhibition at 50 µM (MGC-803 [7]): 31.4%
inhibition at 50 µM (BGC-823 [8]): 8.45%

inhibition [1]: 9.83%
Compound: O=C(COc1cccc2ccccc12)N1CCC(O)(Cn2cnc3cc(Cl)ccc3c2=O)CC1
Activity (MGC-803 [5]): Active
Activity (BGC-823 [6]): Active

inhibition [1]: 49.9%
Compound: O=C(CCc1ccccc1)N1CCC(O)(Cn2cnc3cc(NCc4ccc(Cl)cc4)ccc3c2=O)CC1
